≈ marks a conversion by molar mass, not a printed value. Calls of active or inactive are those of the source. No cut-off for these calls is given here.
What was measured:
[1] = test system: Leishmania donovani; test: Antileishmanial activity against Leishmania donovani promastigotes after 48 hrs by alamar blue assay; format: functional, organism-based
[2] = Selectivity index, ratio of IC50 for african green monkey (Cercopithecus aethiops) Vero cells to IC50 for chloroquine-resistant Plasmodium falciparum W2; format: toxicity, cell-based; details: read-out: Ratio IC50
[3] = Selectivity index, ratio of IC50 for african green monkey (Cercopithecus aethiops) Vero cells to IC50 for chloroquine-sensitive Plasmodium falciparum D6; format: toxicity, cell-based; details: read-out: Ratio IC50
[4] = test system: Plasmodium falciparum; test: Antimalarial activity against chloroquine-resistant Plasmodium falciparum W2 by LDH assay; format: functional, organism-based
[5] = test system: Vero; test: Cytotoxicity against african green monkey kidney Vero cells; format: cell-based; details: Chlorocebus sabaeus
[6] = test system: RAW264.7; test: Cytotoxicity against mouse RAW264.7 cells after 2 days by MTT assay; format: cell-based; details: RAW264.7, 48 h
In short: (§1)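 MTT viability assay, run on CHO-ICAM-1 cells and, separately, on RAW 264.7 cells. IC50 in µg/mL, mean ± SEM of three determinations.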

[7] = test system: RAW264.7; test: Inhibition of iNOS production in LPS-activated mouse RAW264.7 cells after 20 hrs; format: functional, cell-based; details: RAW264.7, 20 h
In short: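 iNOS assay in RAW 264.7 cells, with L-NMMA, APDC and dexamethasone as reference inhibitors. IC50 in µg/mL, mean ± SEM of three determinations.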

[8] = Specific index, ratio of IC50 for mouse RAW264.7 to IC50 for iNOS production in mouse RAW264.7
In short: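 Index calculated as the MTT IC50 in RAW 264.7 cells divided by the iNOS IC50 in the same cells.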

[9] = test system: HeLa; test: Inhibition of protein synthesis in human HeLa cells at 2 uM by [35S]methionine metabolic labeling study; format: functional
[10] = Specific index, ratio of IC50 for human HL60 cells to MIC for LFA1/ICAM1; format: functional, HL-60
In short: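 Index calculated as XTT-assay IC50 (µg/mL) divided by the MIC from the LFA-1/ICAM-1-mediated aggregation primary screen (µg/mL). XTT IC50 values are given as mean ± SEM of three determinations.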

[11] = test system: KB; test: Cytotoxicity against human KB cells after 48 hrs by neutral red staining; format: functional, cell-based
In short: (§2)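 Human tumour lines: SK-MEL (malignant melanoma), KB (epidermal carcinoma), BT-549 (ductal carcinoma) and SK-OV-3 (ovary carcinoma). Compounds tested up to a maximum of 10 µg/mL, with doxorubicin as reference. IC50 given in µg/mL as mean ± SEM of three determinations.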

[12] = Inhibition of protein biosynthesis in mouse Krebs cells assessed as firefly luciferase activity at 10 uM after 1 hr by translation assay relative to control; format: functional
In short: (§3)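 In vitro Krebs cell translation system read by firefly and renilla luciferase. Compounds at 10 or 2 µM; anisomycin 10 µM as reference and 0.5% DMSO as vehicle control. Values are average luciferase activity relative to control.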

[13] = test system: Plasmodium falciparum; test: Antimalarial activity against chloroquine-sensitive Plasmodium falciparum D6 by LDH assay; format: functional, organism-based
[14] = test system: HeLa; test: Inhibition of protein synthesis in human HeLa cells assessed as translation at 2 uM by [35S]methionine metabolic labeling study; format: functional; set-up: scale not given: the % may be the effect or the level left
[15] = Inhibition of protein biosynthesis in mouse Krebs cells assessed as renilla luciferase activity at 2 uM after 1 hr by translation assay relative to control; format: functional; in short: as §3
[16] = test system: CHO; test: Cytotoxicity against CHO cells transfected with ICAM1 by MTT assay; format: cell-based; details: Cricetulus griseus; in short: as §1
[17] = test system: HeLa; test: Inhibition of translation in human HeLa cells at 10 uM by 35S-methionine metabolic labeling study; format: functional, cell-based
[18] = Inhibition of protein biosynthesis in mouse Krebs cells assessed as renilla luciferase activity at 10 uM after 1 hr by translation assay relative to control; format: functional; in short: as §3
[19] = test system: HeLa; test: Inhibition of translation in human HeLa cells at 2 uM by 35S-methionine metabolic labeling study; format: functional, cell-based
[20] = test system: HL-60; test: Cytotoxicity against human HL60 cells by XTT assay; format: cell-based
In short: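 XTT proliferation read-out combined with the primary assay for inhibitors of LFA-1/ICAM-1-mediated cell aggregation. IC50 in µg/mL, mean ± SEM of three determinations.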

[21] = test system: BT-549; test: Cytotoxicity against human BT549 cells after 48 hrs by neutral red staining; format: functional, cell-based; details: BT-549, 48 h; in short: as §2
[22] = test system: SK-OV-3; test: Cytotoxicity against human SKOV3 cells after 48 hrs by neutral red staining; format: functional, cell-based; details: SK-OV-3, 48 h; in short: as §2
[23] = biological target: Intercellular adhesion molecule (ICAM-1), Integrin alpha-L/beta-2 (Homo sapiens) (UniProt P20701+P05362+P05107); test: Inhibition of LFA1/ICAM1-mediated HL60 cell aggregation; format: cell-based; details: HL-60
In short: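 Primary screen for LFA-1/ICAM-1-mediated cell aggregation run together with an XTT cell-proliferation read-out. Aggregation potency is reported as a minimum inhibitory concentration in µg/mL.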

[24] = Inhibition of protein biosynthesis in mouse Krebs cells assessed as firefly luciferase activity at 2 uM after 1 hr by translation assay relative to control; format: functional; in short: as §3
[25] = biological target: Intercellular adhesion molecule (ICAM-1), Integrin alpha-L/beta-2 (Homo sapiens, UniProt P05107+P05362+P20701); test: Inhibition of LFA1/ICAM1-mediated adhesion of HL60 cells to CHO-ICAM1 cells; format: cell-based, HL-60
In short: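 Secondary LFA-1/ICAM-1-mediated adhesion assay using HL-60 cells and CHO-ICAM-1 cells, with cytochalasin B as standard. IC50 in µg/mL, mean ± SEM of three determinations.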

[26] = test system: SK-MEL; test: Cytotoxicity against human SK-MEL cells after 48 hrs by neutral red staining; format: functional, cell-based; in short: as §2
[27] = Inhibition of protein biosynthesis in mouse Krebs cells assessed as firefly luciferase activity at 0.4 uM after 1 hr by translation assay relative to control; format: functional
In short: (§4)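 In vitro Krebs cell-extract translation system with firefly and Renilla luciferase read-outs, reported as average relative luciferase values. Compounds were tested at fixed concentrations (0.4–10 µM). DMSO (0.5%) served as vehicle control.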

[28] = test system: HeLa; test: Inhibition of translation in human HeLa cells at 0.4 uM by 35S-methionine metabolic labeling study; format: functional, cell-based
[29] = Inhibition of protein biosynthesis in mouse Krebs cells assessed as renilla luciferase activity at 0.4 uM after 1 hr by translation assay relative to control; format: functional; in short: as §4

Chain of Intercellular adhesion molecule (ICAM-1), Integrin alpha-L/beta-2 (P20701 whole entry): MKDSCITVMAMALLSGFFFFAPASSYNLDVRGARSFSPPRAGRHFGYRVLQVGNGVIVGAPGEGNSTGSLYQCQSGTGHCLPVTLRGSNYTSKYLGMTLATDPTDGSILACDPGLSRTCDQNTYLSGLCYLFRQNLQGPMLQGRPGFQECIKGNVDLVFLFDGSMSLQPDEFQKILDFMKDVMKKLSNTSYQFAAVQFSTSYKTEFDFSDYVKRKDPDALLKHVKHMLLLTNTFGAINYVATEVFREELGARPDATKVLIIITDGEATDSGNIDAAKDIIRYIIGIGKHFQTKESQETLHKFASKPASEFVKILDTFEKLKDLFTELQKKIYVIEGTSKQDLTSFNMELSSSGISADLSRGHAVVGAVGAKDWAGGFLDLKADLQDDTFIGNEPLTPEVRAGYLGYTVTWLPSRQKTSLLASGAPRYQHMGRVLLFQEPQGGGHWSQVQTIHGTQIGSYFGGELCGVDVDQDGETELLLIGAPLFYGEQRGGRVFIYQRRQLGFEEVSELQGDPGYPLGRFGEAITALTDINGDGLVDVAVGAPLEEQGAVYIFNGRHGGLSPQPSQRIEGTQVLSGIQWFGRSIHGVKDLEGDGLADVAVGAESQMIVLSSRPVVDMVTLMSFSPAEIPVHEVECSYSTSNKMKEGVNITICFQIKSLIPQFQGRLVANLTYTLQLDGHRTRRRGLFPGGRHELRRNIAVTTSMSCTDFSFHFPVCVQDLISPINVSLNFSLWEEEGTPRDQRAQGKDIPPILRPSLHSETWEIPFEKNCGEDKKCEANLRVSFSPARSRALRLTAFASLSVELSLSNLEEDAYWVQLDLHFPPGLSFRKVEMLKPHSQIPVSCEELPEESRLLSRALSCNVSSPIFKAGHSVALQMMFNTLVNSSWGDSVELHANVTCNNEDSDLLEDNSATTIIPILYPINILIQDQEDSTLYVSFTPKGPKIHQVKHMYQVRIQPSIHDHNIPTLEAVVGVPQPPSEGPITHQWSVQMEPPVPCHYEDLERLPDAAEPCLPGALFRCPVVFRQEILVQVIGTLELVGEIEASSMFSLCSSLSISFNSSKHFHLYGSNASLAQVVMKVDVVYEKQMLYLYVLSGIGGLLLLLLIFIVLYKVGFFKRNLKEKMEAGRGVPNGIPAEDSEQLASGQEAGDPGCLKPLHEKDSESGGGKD
Chain of Intercellular adhesion molecule (ICAM-1), Integrin alpha-L/beta-2 (P05362 whole entry): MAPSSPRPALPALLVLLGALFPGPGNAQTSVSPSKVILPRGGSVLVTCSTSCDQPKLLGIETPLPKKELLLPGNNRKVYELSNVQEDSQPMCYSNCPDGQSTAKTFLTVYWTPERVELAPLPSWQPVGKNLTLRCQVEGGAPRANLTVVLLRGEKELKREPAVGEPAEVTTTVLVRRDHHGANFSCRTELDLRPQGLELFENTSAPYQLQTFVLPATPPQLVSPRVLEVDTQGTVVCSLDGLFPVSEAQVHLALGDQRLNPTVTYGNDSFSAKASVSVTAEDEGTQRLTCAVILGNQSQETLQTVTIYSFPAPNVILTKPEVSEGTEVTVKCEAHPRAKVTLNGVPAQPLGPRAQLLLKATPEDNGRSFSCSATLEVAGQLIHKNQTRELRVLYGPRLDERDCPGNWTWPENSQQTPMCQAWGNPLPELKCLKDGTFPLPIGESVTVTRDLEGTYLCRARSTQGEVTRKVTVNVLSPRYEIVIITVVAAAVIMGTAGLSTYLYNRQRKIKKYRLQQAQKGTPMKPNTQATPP
Chain of Intercellular adhesion molecule (ICAM-1), Integrin alpha-L/beta-2 (P05107 whole entry): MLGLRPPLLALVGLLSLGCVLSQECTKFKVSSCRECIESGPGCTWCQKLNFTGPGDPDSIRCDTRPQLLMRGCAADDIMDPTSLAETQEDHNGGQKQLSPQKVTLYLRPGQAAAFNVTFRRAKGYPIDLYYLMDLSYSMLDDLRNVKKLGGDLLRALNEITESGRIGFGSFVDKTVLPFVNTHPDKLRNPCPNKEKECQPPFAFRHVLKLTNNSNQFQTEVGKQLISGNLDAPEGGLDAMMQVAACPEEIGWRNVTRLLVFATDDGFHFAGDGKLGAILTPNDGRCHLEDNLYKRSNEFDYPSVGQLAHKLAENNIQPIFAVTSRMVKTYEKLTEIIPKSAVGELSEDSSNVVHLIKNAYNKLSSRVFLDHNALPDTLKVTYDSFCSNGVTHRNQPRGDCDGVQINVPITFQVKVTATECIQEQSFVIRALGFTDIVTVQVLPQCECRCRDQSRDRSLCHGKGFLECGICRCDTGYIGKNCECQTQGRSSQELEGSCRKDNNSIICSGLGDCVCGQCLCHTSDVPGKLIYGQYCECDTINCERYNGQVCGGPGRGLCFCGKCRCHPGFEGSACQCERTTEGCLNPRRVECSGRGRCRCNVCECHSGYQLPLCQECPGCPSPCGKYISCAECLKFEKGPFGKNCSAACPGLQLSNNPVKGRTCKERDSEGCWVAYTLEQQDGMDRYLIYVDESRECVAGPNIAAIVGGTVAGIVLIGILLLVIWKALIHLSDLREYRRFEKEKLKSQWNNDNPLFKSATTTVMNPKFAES

What does the source list for `C[C@@H]1[C@H](O)[C@@H](C)/C=C/C=C/C=C/C=C/C=C/C=C/C=C/[C@H](O[C@@H]2O[C@H](C)[C@@H](O)[C@H](N)[C@@H]2O)C[C@@H]2O[C@](O)(C[C@@H](O)C[C@@H](O)[C@H](O)CC[C@@H](O)C[C@@H](O)CC(=O)O[C@H]1C)C[C@H](O)[C@H]2C(=O)O` [AMPHOTERICIN B]?
IC50 [1]: 1.1 µg/mL (≈ 1.19 µM); IC90 [1]: 2.1 µg/mL (≈ 2.27 µM)

With `C[C@@H]1CC[C@H]2[C@@H](C)C(=O)O[C@@H]3O[C@@]4(C)CC[C@@H]1[C@]32OO4` [ARTEMISININ] as the compound, how does the selectivity ratio [2] read?
The selectivity ratio was greater than 1180.

What about the selectivity ratio [3] of the same compound?
The selectivity ratio was greater than 699.

What about the IC50 [4] of the same compound?
Its IC50 is 0.0085 µg/mL (≈ 0.0301 µM).

What about the IC50 [1] of the same compound?
Its IC50 is 36 µg/mL (≈ 128 µM).

And the IC90 [1]?
The IC90 was greater than 50 µg/mL.

And the IC50 [5]?
The IC50 was greater than 10 µg/mL.

Which results are given for `C[C@@H]1C[C@H]2[C@@H]3CCC4=CC(=O)C=C[C@]4(C)[C@@]3(F)[C@@H](O)C[C@]2(C)[C@@]1(O)C(=O)CO` [DEXAMETHASONE]?
IC50 [6]: > 25 µg/mL; IC50 [7]: 36 µg/mL (≈ 91.7 µM); Ratio [8]: 0.69

With `CCN(CC)CCCC(C)Nc1ccnc2cc(Cl)ccc12` (stereo not given) [CHLOROQUINE] as the compound, how does the IC50 [5] read?
Its IC50 is greater than 10 µg/mL.

Which inhibition at 2 µM [9] does the source give for `CC[C@@H](C)C(=O)O[C@H]1C(=O)O[C@@H]2C[C@H]3C(C)=CC(=O)[C@@H](O)[C@]3(C)[C@H]3[C@@H](OC(C)=O)[C@H](OC(C)=O)[C@]4(C)OC[C@]32[C@@H]14` here?
Its inhibition at 2 µM is 0%.

What about the Ratio [10] of the same compound?
The Ratio was 1.9.

And the IC50 [6]?
The IC50 was 24 µg/mL (≈ 42.7 µM).

And the IC50 [11]?
Its IC50 is greater than 10 µg/mL.

What about the selectivity ratio [2] of the same compound?
The selectivity ratio was greater than 14.

And the selectivity ratio [3]?
Its selectivity ratio is greater than 7.4.

What about the Activity [12] of the same compound?
The Activity was 0.42.

And the IC50 [4]?
Its IC50 is 1.7 µg/mL (≈ 3.02 µM).

What about the IC50 [13] of the same compound?
Its IC50 is 3.2 µg/mL (≈ 5.69 µM).

And the Activity [14]?
The Activity was 100%.

And the Activity [15]?
Its Activity is 0.87.

What about the IC50 [16] of the same compound?
Its IC50 is 39 µg/mL (≈ 69.3 µM).

What about the Activity [17] of the same compound?
Its Activity is “inactive”.

And the IC50 [1]?
Its IC50 is greater than 50 µg/mL.

And the IC90 [1]?
The IC90 was greater than 50 µg/mL.

And the Activity [18]?
The Activity was 0.52.

What about the Activity [19] of the same compound?
Its Activity is “inactive”.

And the IC50 [20]?
Its IC50 is 40 µg/mL (≈ 71.1 µM).

And the IC50 [21]?
The IC50 was greater than 10 µg/mL.

And the IC50 [22]?
Its IC50 is greater than 10 µg/mL.

What about the IC50 [7] of the same compound?
The IC50 was 23 µg/mL (≈ 40.9 µM).

And the MIC [23]?
Its MIC is 20.8 µg/mL (≈ 37 µM).

And the Ratio [8]?
Its Ratio is 1.

What about the Activity [24] of the same compound?
Its Activity is 1.34.

What about the IC50 [25] of the same compound?
The IC50 was greater than 44.4 µM.

And the IC50 [5]?
Its IC50 is greater than 23.8 µg/mL.

What about the IC50 [26] of the same compound?
The IC50 was greater than 10 µg/mL.

Which inhibition at 2 µM [9] does the source give for `CC[C@@H](C)C(=O)O[C@H]1C(=O)O[C@@H]2C[C@H]3C(C)=CC(=O)[C@@H](O)[C@]3(C)[C@H]3[C@@H](O)[C@H](O)[C@]4(C)OC[C@]32[C@@H]14` [SIMALIKALACTONE D] here?
The inhibition at 2 µM was 98.5%.

And the Ratio [10]?
Its Ratio is 2.5.

And the IC50 [6]?
Its IC50 is 0.08 µg/mL (≈ 0.167 µM).

And the IC50 [11]?
The IC50 was 1 µg/mL (≈ 2.09 µM).

And the selectivity ratio [2]?
The selectivity ratio was 613.

What about the selectivity ratio [3] of the same compound?
The selectivity ratio was 750.

And the IC50 [4]?
The IC50 was 0.00367 µg/mL (≈ 0.00767 µM).

What about the IC50 [13] of the same compound?
Its IC50 is 0.003 µg/mL (≈ 0.00627 µM).

What about the Activity [14] of the same compound?
Its Activity is 1.5%.

What about the Activity [15] of the same compound?
The Activity was 0.09.

And the IC50 [16]?
Its IC50 is 0.032 µg/mL (≈ 0.0669 µM).

And the IC50 [1]?
Its IC50 is 0.035 µg/mL (≈ 0.0731 µM).

And the IC90 [1]?
Its IC90 is 0.2 µg/mL (≈ 0.418 µM).

What about the Activity [19] of the same compound?
Its Activity is “Active”.

And the IC50 [20]?
Its IC50 is 0.025 µg/mL (≈ 0.0522 µM).

And the Activity [27]?
Its Activity is 0.17.

And the IC50 [21]?
Its IC50 is 0.3 µg/mL (≈ 0.627 µM).

And the IC50 [22]?
Its IC50 is 0.3 µg/mL (≈ 0.627 µM).

And the IC50 [7]?
Its IC50 is 0.76 µg/mL (≈ 1.59 µM).

What about the MIC [23] of the same compound?
Its MIC is 0.01 µg/mL (≈ 0.0209 µM).

And the Activity [24]?
Its Activity is 0.05.

And the Activity [28]?
The Activity was “Active”.

What about the Activity [29] of the same compound?
Its Activity is 0.25.

And the IC50 [25]?
Its IC50 is greater than 52.2 µM.

What about the IC50 [5] of the same compound?
Its IC50 is 2.3 µg/mL (≈ 4.81 µM).

And the IC50 [26]?
The IC50 was 0.28 µg/mL (≈ 0.585 µM).

Source: ChEMBL document CHEMBL1151198, “A new antimalarial quassinoid from Simaba orinocensis” (J Nat Prod, 2004)
